Measurements published in ChEMBL document CHEMBL3085669, “Design, synthesis and structure-activity relationship of novel Relacin analogs as inhibitors of Rel proteins” (Eur J Med Chem, 2013).
Calls of active or inactive are those of the source. The calls are words filed in the database; no cut-off is given here.

Legend:
[1] = tested on: Bacillus subtilis; test: Inhibition of Bacillus subtilis relA assessed as reduction in (p)ppGpp level at 2 mM incubated for 15 mins prior to SHX addition measured after 5 to 10 mins by autoradiography
Outline: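 B. subtilis cells grown with inhibitor at 2 mM. Stringent response then induced by adding serine hydroxamate, and intracellular (p)ppGpp measured afterwards.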

[2] = tested on: Escherichia coli; test: Inhibition of Escherichia coli relA assessed as inhibition of (p)ppGpp synthesis at 1 mM by autoradiography in presence of [alpha32]GTP
Outline: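 Purified E. coli RelA assayed in vitro with inhibitor at 1 mM.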

[3] = tested on: Deinococcus radiodurans; test: Inhibition of Deinococcus radiodurans rel/spo assessed as inhibition of (p)ppGpp synthesis by autoradiography in presence of [alpha32]GTP
Outline: (§1)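 Cell-free assay on purified Rel enzymes (Rel/Spo from D. radiodurans, RelA from E. coli), with inhibitor tested across varying concentrations.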

[4] = tested on: Escherichia coli; test: Inhibition of Escherichia coli relA assessed as inhibition of (p)ppGpp synthesis by autoradiography in presence of [alpha32]GTP; outline: as §1

SMILES | inhibition [1] | inhibition [2] [%] | inhibition [3] | inhibition [4]
CC(C)C(=O)Nc1nc2c(ncn2[C@H]2C[C@H](OC(=O)NC(CCC(=O)O)C(=O)NC(CCC(=O)O)C(=O)O)[C@@H](COC(=O)NC(CCC(=O)O)C(=O)NC(CCC(=O)O)C(=O)O)O2)c(=O)[nH]1 (stereo partly drawn) | Active | 80.4 | Dose-dependent effect | Dose-dependent effect
CC(C)C(=O)Nc1nc2c(ncn2[C@H]2C[C@H](OC(=O)N[C@@H](CCC(=O)O)C(=O)O)[C@@H](COC(=O)NCC(=O)O)O2)c(=O)[nH]1 |  | 50.4 |  | 
CC(C)C(=O)Nc1nc2c(ncn2[C@H]2C[C@H](OC(=O)N(CCCN(C)C)CCCN(C)C)[C@@H](COC(=O)N(CCCN(C)C)CCCN(C)C)O2)c(=O)[nH]1 |  | 12 |  | 
CC(C)C(=O)Nc1nc2c(ncn2[C@H]2C[C@H](OC(=O)NCCCCCC(=O)O)[C@@H](COC(=O)NCCCCCC(=O)O)O2)c(=O)[nH]1 |  | 25.6 |  | 
CC(C)C(=O)Nc1nc2c(ncn2[C@H]2C[C@H](OC(=O)NC(CCC(=O)O)C(=O)O)[C@@H](COC(=O)N[C@@H](CCC(=O)O)C(=O)O)O2)c(=O)[nH]1 (stereo partly drawn) |  | 50.6 |  | 
CC(C)C(=O)Nc1nc2c(ncn2[C@H]2C[C@H](OC(=O)NCC(=O)O)[C@@H](COC(=O)N[C@@H](CCC(=O)O)C(=O)O)O2)c(=O)[nH]1 |  | 52.1 |  | 
CC(C)C(=O)Nc1nc2c(ncn2[C@H]2C[C@H](OC(=O)NCCN(C)C)[C@@H](COC(=O)NCCN(C)C)O2)c(=O)[nH]1 |  | 31.2 |  | 
CC(C)C(=O)Nc1nc2c(ncn2[C@H]2C[C@H](OC(=O)NCC(=O)O)[C@@H](COC(=O)NCC(=O)O)O2)c(=O)[nH]1 | Active | 51.1 |  | 
CC(C)C(=O)Nc1nc2c(ncn2[C@H]2C[C@H](OC(=O)NCC(=O)NCC(=O)O)[C@@H](COC(=O)NCC(=O)NCC(=O)O)O2)c(=O)[nH]1 |  | 66.3 |  | 
